Measurements as given in ChEMBL document CHEMBL2016575, “The chemical synthesis of metabolically stabilized 2-OMe-LPA analogues and preliminary studies of their inhibitory activity toward autotaxin” (Bioorg Med Chem Lett, 2012).

What was measured:
Autotaxin [1] = biological target: T1, Autotaxin (Homo sapiens, UniProt Q13822); experiment: Inhibition of human recombinant autotaxin expressed in insect Sf9 cells using FS-3 as substrate preincubated for 10 mins prior substrate addition measured up to 60 mins by FRET-based analysis
Autotaxin [2] = biological target: T1, Autotaxin; experiment: Inhibition of human recombinant autotaxin expressed in insect Sf9 cells using FS-3 as substrate at 1 uM preincubated for 10 mins prior substrate addition measured up to 60 mins by FRET-based analysis
[3] = Metabolic stability of the compound assessed as reduction in dephosphorylation at […] after 24 hrs by phosphomolybdate blue assay in presence of bovine intestinal mucosal alkaline phosphatase; format: ADME; details: cattle, isolated protein
In short: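 Substrate incubated with the phosphatase at 37 °C for 24 h. Dephosphorylation is followed by quantifying liberated inorganic phosphate with a modified phosphomolybdate blue assay.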

| Compound | IC50 (Autotaxin [1]) | inhibition (Autotaxin [2]) | Stability [3] |
| --- | --- | --- | --- |
| CCCCCCCC/C=C\CCCCCCCC(=O)OCC(COP(=O)(O)S)OC (stereo not given) | 0.356 µM | 77.8% | – |
| CCCCCCCCCCCCCC(=O)OCC(COP(=O)(O)O)OC (stereo not given) | 0.704 µM | 57.7% | – |
| CCCCCCCCCCCCCCCC(=O)OCC(COP(=O)(O)S)OC (stereo not given) | 0.512 µM | 64.7% | – |
| CCCCCCCCCCCCCCCCCC(=O)OCC(COP(=O)(O)S)OC (stereo not given) | 2.42 µM | 35.5% | – |
| CCCCCCCCCCCC(=O)OCC(COP(=O)(O)O)OC (stereo not given) | 1.2 µM | 45.5% | – |
| CCCCCCCCCCCCCCCCCC(=O)OCC(COP(=O)(O)O)OC (stereo not given) | 1.01 µM | 49.7% | – |
| CCCCCCCCCCCC(=O)OCC(COP(=O)(O)S)OC (stereo not given) | 2.41 µM | 36.7% | – |
| CCCCCCCCCCCCCCCC(=O)OCC(COP(=O)(O)O)OC (stereo not given) | 0.361 µM | 74.5% | – |
| CCCCCCCC/C=C\CCCCCCCC(=O)OC[C@@H](O)COP(=O)(O)O [LYSOPHOSPHATIDIC ACID] | – | – | Unstable |
| CCCCCCCCCCCCCCCCCC(=O)OC[C@@H](O)CC(Br)P(=O)(O)O (stereo not given in full) | 0.17 µM | 86.1% | Stable |
| CCCCCCCCCCCCCC(=O)OCC(COP(=O)(O)S)OC (stereo not given) | 0.596 µM | 62.3% | – |
| CCCCCCCC/C=C\CCCCCCCC(=O)OCC(COP(=O)(O)O)OC (stereo not given) | 0.22 µM | 81.3% | Stable |
